Sampled rows, rich in hits. Any-hit rate of the full collection: about 3.7%.
DENV2 CPE: DENV2-induced cell death inhibition; DENV2-infected cells, cytopathic effect rescue, plate reader; CPE inhibition, % at 9.99 µM; 1.7% of 350,000 active; in the data active = CPE inhibition above about 20%, passing the limit was not always enough; tested in BHK-21 cells;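 note: 0% = median of neutral control wells and 100% = median of positive control wells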
FGF22 binding: FGF22 (human) thermal shift binding; recombinant FGF22 thermal shift, SYPRO orange fluorescence; percent of sucrose octasulfate shift, DMSO zero; activity (Tm shift, normalised), % at 9.99 µM; 1.5% of 340,000 active; AID 651658;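 active = mean Tm shift, scaled 0 neutral to 100 positive control, at about 1.3% or above, every replicate too, limit read from the data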
E-sel inducer: E-selectin induction on HUVECs. HUVEC E-selectin immunofluorescence imaging; normalized: neutral wells 0, TNF-alpha wells 100. activation, % at 7.58 µM. 0.37% of 260,000 active;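 active = mean E-selectin-positive cell signal at least 10% of the positive control, reached in at least 60% of replicates, without over 20% cell loss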
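assay system = HUVEC, human umbilical vein endothelial cells | input = 3,000 HUVEC seeded per well | medium = EGM-2 growth medium on 0.1% gelatin-coated wells | dosing = one compound dose added by pin transfer | signal = immunofluorescence imaging | read-out basis = % PE-positive cells | control set = TNF-alpha, DMSO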
ERAP1 HTS inh: ERAP1 (human) enzyme inhibition | recombinant ERAP1, Leu-AMC fluorescence, 60 min | inhibition, % at 10.7 µM | 0.15% of 340,000 active | Q9NZ08;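 active = mean replicate inhibition of at least 30%, or all replicates individually reaching that 30% level; inactive = mean below 30% and not every replicate reaching it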;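 note: 0% = neutral control wells and 100% = L-leucinethiol positive control wells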
F508del corr: CFTR F508del correction in bronchial cells. 0.36% of 350,000 active. activity (quench increase), % at 7.58 µM. CFBE cells, YFP halide quenching; stimulated with forskolin plus potentiator P3; % fluorescence drop versus neutral controls;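 active = mean added fluorescence quench of at least 8% versus neutral control, with both replicates also reaching 8%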;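 note: cells transiently co-express mutant CFTR-F508del with the halide-sensitive YFP; corrector assay measuring rescue of mutant channel to the surface after 24 h compound exposure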
Starred values were filed as active, the others as inactive.

What do the screens show for `CCC(=O)Nc1ccc2c(c1)C(=O)N(C)[C@@H]1CC[C@@H](CC(=O)NC3Cc4ccccc4C3)O[C@@H]1CO2`?
DENV2 CPE: 30.4*; FGF22 binding: 0.3; E-sel inducer: 0.0; ERAP1 HTS inh: 0.6; F508del corr: -1.6

Results for COc1ccc(C(=O)C2CCCN(C(=O)c3cccnc3OC)C2)cc1F (stereo not drawn) ?
DENV2 CPE: 12.3; FGF22 binding: 43.6*; ERAP1 HTS inh: 3.3

Results for C[C@H](CO)N1C[C@H](C)[C@H](CN(C)CC2CC2)Oc2cc(/C=C/c3ccccc3)ccc2S1(=O)=O ?
DENV2 CPE: -10.8; FGF22 binding: 0.0; E-sel inducer: -0.5; ERAP1 HTS inh: 0.6; F508del corr: -3.0

Results for CC(C)NC(=O)N(C)C[C@@H]1Oc2cc(C#Cc3ccccn3)ccc2S(=O)(=O)N([C@H](C)CO)C[C@H]1C ?
DENV2 CPE: 22.3*; FGF22 binding: 0.1; E-sel inducer: 0.1; ERAP1 HTS inh: 2.2; F508del corr: 1.3

Results for CN(C)S(=O)(=O)c1ccc(C(=O)Nc2nc(-c3cc4ccccc4o3)cs2)cc1 ?
FGF22 binding: 0.1; ERAP1 HTS inh: 0.1; F508del corr: 6.4

Results for CCCCN1C[C@H](Cc2ccccc2)[C@@H](CC(=O)NCc2ccc(OC)cc2)C1=O ?
DENV2 CPE: 48.0*; FGF22 binding: 0.0; ERAP1 HTS inh: 0.9; F508del corr: -0.8

How did O=C(N/N=C/c1cccc([N+](=O)[O-])c1)c1ccc2c(c1)OCCO2 do in these assays?
E-sel inducer: -0.6

How did Cc1noc(C)c1NC(=O)N(C)C[C@H]1Oc2c(NC(=O)Nc3ccc(F)cc3)cccc2C(=O)N([C@@H](C)CO)C[C@@H]1C do in these assays?
DENV2 CPE: 13.8; FGF22 binding: 0.0; E-sel inducer: 9.6; ERAP1 HTS inh: 1.2; F508del corr: -2.6

What do the screens show for `COc1ccccc1-c1cnc2c(c1)C(=O)N([C@H](C)CO)C[C@H](C)[C@H](CN(C)Cc1ccc(F)cc1)O2`?
DENV2 CPE: 9.6; FGF22 binding: 0.1; E-sel inducer: -0.4; ERAP1 HTS inh: -1.3; F508del corr: -4.2

Results for Cc1ccc(S(=O)(=O)Nc2ccc3c(c2)CC(=O)N([C@H](C)CO)C[C@@H](C)[C@@H](CN(C)S(=O)(=O)c2ccc(Cl)cc2)O3)cc1 ?
DENV2 CPE: inconclusive; FGF22 binding: -0.1; E-sel inducer: -0.3; F508del corr: 1.2

Results for Cc1[nH]c(=O)[nH]c(=O)c1Cc1cccc2ccccc12 ?
FGF22 binding: 43.3*; E-sel inducer: 0.8; ERAP1 HTS inh: -9.6; F508del corr: 0.1

How did COc1ccc(Nc2nnc(-c3ccccc3)c3ccccc23)cc1C(=O)N1CCCCC1 do in these assays?
DENV2 CPE: -1.7; FGF22 binding: 43.0*; ERAP1 HTS inh: 4.9; F508del corr: -1.7

What do the screens show for `O=C(Nc1ccc(F)cc1)N1CC(=O)N2[C@H](C1)[C@@H](c1ccc(C#CC3CC3)cc1)[C@@H]2CO`?
DENV2 CPE: -0.1; E-sel inducer: -0.4; ERAP1 HTS inh: -0.5; F508del corr: 1.4

Results for CC(C)NC(=O)N(C)C[C@H]1Oc2ccc(NC(=O)Nc3ccccc3)cc2CC(=O)N([C@H](C)CO)C[C@@H]1C ?
DENV2 CPE: -3.1; FGF22 binding: -0.2; ERAP1 HTS inh: 0.0; F508del corr: 0.4

How did COc1ccc(CC(=O)NNC(=O)COc2ccc(C)cc2)cc1S(=O)(=O)N1CCOCC1 do in these assays?
DENV2 CPE: 40.3*; FGF22 binding: 0.0; E-sel inducer: 1.8; ERAP1 HTS inh: -1.6; F508del corr: -0.1

How did C[C@H]1CN([C@@H](C)CO)C(=O)Cc2cc(NC(=O)Nc3ccc(F)cc3)ccc2O[C@H]1CN(C)Cc1ccc(-c2ccccc2)cc1 do in these assays?
DENV2 CPE: 50.2*; FGF22 binding: 0.6; E-sel inducer: 0.8; ERAP1 HTS inh: 0.4; F508del corr: 0.8

What do the screens show for `Cc1cc(C)nc(/N=C(\N)Nc2ccc(S(=O)(=O)O)cc2)n1`?
DENV2 CPE: 3.9; FGF22 binding: 42.6; ERAP1 HTS inh: -18.9; F508del corr: -1.5

What do the screens show for `COc1ccccc1S(=O)(=O)N[C@H]1CC[C@H](CCNC(=O)C2CCCC2)O[C@@H]1CO`?
DENV2 CPE: -6.9; FGF22 binding: -0.3; E-sel inducer: -0.1; ERAP1 HTS inh: 1.9; F508del corr: 0.3
